Test [1] deals with Vascular endothelial growth factor receptor 1 (Homo sapiens) (UniProt P17948). The test is described as follows: Binding affinity to recombinant FLT1 (unknown origin) assessed as change in melting temperature at 10 uM by DSF assay. In a few lines:
(§1)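 Differential scanning fluorimetry on an in-house panel of 90 recombinant kinases. Stabilization is read as the shift in melting temperature (ΔTm) relative to ligand-free protein. Staurosporine served as the positive control, and binding was also compared against its ΔTm.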

Test [2] has as its target T1, Mitogen-activated protein kinase 15 (Homo sapiens) (UniProt Q8TD08).
T1 sequence (whole entry): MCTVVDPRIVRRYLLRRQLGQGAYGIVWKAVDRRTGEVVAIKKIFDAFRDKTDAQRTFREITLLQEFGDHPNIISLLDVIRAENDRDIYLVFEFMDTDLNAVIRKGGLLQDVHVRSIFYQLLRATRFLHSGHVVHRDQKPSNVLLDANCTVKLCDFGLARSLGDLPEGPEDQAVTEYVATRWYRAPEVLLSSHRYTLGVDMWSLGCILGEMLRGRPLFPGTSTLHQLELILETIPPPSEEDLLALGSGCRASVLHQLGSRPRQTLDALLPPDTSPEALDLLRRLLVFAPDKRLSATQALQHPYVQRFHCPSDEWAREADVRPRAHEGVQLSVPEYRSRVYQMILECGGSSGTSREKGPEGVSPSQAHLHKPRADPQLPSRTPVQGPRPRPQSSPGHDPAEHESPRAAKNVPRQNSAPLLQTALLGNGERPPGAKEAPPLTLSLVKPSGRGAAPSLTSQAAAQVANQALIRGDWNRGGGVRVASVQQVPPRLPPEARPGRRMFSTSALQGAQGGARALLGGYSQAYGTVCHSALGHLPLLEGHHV
The test is described as follows: Binding affinity to recombinant MAPK15 (unknown origin) assessed as change in melting temperature at 10 uM by DSF assay. In a few lines:
as §1

Test [3] addresses Glycogen synthase kinase-3 beta (Homo sapiens, UniProt P49841). Briefly: Inhibition of N-terminal NanoLuc-fused full length intact GSK3B (unknown origin) transfected in HEK293T cells incubated for 2 hrs in presence of tracer K8 by NanoBRET assay. In kind it is cell-based. In a few lines:
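Cellular target engagement by NanoBRET in intact cells expressing NanoLuc-fused GSK3A or GSK3B, with EC50 values derived from tracer displacement.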
For orientation: Bioluminescence resonance energy transfer reports proximity on the nanometre scale.

Test [4] deals with Serine/threonine-protein kinase 24 (Homo sapiens) (UniProt Q9Y6E0). The test is described as follows: Inhibition of recombinant MST3 (unknown origin) at 10 uM by DSF assay relative to staurosporine. An outline of the steps: as §1
Serine/threonine-protein kinase 24 (Homo sapiens), sequence (Q9Y6E0 whole entry, looked up): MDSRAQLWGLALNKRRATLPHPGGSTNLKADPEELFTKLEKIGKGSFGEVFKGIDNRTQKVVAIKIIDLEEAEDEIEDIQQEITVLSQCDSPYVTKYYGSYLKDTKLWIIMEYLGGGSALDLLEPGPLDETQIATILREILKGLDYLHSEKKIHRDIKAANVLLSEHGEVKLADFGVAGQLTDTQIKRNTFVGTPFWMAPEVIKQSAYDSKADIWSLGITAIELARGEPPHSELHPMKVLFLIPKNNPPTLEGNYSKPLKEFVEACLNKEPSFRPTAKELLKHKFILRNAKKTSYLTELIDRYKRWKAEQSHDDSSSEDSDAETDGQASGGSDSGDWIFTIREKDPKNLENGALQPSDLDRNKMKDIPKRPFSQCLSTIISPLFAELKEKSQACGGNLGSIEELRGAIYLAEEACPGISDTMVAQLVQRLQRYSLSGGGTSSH
In test [5] the target is T2, Bone morphogenetic protein receptor type-2 (Homo sapiens, UniProt Q13873).
T2 sequence (Q13873 whole entry): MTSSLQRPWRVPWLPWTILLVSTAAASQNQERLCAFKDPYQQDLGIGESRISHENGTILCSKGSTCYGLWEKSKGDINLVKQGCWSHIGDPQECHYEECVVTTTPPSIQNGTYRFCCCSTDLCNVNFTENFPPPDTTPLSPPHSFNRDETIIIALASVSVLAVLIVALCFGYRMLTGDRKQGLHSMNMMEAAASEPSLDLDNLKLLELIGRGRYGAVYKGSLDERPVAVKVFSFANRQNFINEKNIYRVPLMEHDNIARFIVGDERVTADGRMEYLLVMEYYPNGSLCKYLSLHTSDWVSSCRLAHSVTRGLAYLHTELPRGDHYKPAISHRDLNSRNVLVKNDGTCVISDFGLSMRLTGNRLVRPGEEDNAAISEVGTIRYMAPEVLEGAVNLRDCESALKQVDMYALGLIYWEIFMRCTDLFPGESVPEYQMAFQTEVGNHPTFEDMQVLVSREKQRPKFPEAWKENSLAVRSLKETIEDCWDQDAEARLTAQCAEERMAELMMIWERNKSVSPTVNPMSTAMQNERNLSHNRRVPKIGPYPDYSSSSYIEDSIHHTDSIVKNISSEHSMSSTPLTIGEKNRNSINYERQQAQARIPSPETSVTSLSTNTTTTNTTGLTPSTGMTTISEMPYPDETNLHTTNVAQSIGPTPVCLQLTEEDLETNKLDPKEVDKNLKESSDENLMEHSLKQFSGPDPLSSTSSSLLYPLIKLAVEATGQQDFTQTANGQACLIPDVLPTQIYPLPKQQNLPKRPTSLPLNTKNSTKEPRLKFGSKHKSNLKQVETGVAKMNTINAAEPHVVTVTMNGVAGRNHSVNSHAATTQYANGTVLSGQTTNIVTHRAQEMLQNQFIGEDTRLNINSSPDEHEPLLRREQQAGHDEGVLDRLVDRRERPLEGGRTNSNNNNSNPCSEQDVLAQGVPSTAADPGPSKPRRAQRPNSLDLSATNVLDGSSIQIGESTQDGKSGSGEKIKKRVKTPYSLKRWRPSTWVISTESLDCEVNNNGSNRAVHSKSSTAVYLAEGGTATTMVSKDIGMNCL
The test is described as follows: Inhibition of BMPR2 (unknown origin) assessed as dissociation constant by ITC assay. An outline of the steps:
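Binding measured by isothermal titration calorimetry against the recombinant BMPR2 kinase domain. Thermodynamic binding parameters, including the dissociation constant, were derived from the titration data.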

Vascular endothelial growth factor receptor 1 (Homo sapiens), sequence (P17948 whole entry): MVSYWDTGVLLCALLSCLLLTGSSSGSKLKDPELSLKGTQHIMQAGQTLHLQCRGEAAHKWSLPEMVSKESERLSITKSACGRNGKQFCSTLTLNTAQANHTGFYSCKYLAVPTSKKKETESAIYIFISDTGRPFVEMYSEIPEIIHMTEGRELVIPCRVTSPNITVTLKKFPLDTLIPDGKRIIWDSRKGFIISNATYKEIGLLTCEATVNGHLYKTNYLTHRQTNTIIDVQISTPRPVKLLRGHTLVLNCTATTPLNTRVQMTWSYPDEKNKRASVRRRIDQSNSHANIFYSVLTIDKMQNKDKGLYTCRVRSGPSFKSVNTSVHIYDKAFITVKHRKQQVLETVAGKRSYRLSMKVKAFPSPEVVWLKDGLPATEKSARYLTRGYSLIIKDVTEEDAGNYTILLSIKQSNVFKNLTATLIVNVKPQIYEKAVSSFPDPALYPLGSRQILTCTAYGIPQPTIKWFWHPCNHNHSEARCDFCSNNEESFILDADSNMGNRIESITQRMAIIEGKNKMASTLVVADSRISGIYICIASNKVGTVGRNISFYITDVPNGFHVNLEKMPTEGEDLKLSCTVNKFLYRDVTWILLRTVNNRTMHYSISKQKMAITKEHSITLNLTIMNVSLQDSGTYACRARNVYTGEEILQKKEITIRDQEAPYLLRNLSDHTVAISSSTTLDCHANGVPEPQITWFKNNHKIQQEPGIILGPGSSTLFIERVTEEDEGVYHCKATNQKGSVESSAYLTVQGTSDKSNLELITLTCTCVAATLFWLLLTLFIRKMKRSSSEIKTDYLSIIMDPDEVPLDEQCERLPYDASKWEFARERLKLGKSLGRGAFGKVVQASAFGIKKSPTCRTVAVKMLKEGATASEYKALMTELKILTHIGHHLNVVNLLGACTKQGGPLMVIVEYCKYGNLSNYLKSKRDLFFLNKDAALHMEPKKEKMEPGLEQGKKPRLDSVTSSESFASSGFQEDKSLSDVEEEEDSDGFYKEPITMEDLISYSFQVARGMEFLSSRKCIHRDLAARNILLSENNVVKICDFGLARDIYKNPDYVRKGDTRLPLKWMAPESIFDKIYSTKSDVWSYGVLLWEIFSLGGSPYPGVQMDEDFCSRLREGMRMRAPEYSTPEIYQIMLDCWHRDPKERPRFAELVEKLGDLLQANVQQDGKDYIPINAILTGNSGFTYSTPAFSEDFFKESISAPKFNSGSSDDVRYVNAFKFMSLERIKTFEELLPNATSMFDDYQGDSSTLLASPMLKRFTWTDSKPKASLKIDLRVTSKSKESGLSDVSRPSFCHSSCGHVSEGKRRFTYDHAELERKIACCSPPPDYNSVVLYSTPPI
Glycogen synthase kinase-3 beta, sequence (P49841 whole entry, the tested form may be a part): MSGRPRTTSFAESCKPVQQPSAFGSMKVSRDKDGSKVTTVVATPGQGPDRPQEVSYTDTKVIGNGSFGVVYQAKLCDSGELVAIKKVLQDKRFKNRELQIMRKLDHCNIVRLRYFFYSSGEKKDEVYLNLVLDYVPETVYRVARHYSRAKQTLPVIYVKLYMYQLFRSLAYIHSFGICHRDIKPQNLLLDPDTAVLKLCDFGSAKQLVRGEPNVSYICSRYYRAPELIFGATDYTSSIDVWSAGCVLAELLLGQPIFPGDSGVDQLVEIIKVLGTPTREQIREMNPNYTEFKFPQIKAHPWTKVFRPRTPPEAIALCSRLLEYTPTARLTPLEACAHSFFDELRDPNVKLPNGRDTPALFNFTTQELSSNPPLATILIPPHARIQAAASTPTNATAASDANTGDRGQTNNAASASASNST

Regarding `O=C1NCCc2ccc(cc2)Nc2nccc(n2)Nc2cc1[nH]n2`, the values for the ΔTm in test [1] and in test [2] were 4.2 °C and 3.8 °C, respectively. Also, the 50% inhibitory concentration (IC50) – broadly, the concentration at which inhibition is half-maximal – in test [3] came out at 34 µM. Moreover, in test [4], the inhibition (in general, how much of the control response was suppressed) came to 44%. Further, the dissociation constant (Kd) (in general, the equilibrium constant for the complex coming apart) in test [5] is 83.5 nM.

The values are drawn from ChEMBL document CHEMBL5247671, “Design and Synthesis of Pyrazole-Based Macrocyclic Kinase Inhibitors Targeting BMPR2” (ACS Med Chem Lett, 2023).
